SMILES strings stand for the structures. The whole screen tested about 330,000 compounds, of which about 1,100 (0.33%) were called active. Only a selection was taken, and actives are over-represented in it overall. A number with no mark means an inactive call.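 Rule for the calls: active = at 10 µM dose, activation of 40% or more, normalized to positive control; inactive = the rest.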

The experiment in a line: activators of apoptotic CHOP UPR arm, primary screen, cell-based, CHO-CHOP luciferase reporter, luminescence, uHTS (AID 449763).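 Note: 100% = tunicamycin at 10 µg/mL and 0% = DMSO alone.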 Particulars: at 10 µM, active compounds read high, percent of tunicamycin response over DMSO baseline. In outline:
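System: CHO-CHOP luciferase reporter cell line; amount: 500 cells/well; buffer or medium: F12 medium containing 10% fetal bovine serum; incubation: 6 h compound exposure at 37 °C after overnight seeding; measured by: luciferase luminescence after 10 min with Steady-Glo reagent; evaluation: % reporter activation, DMSO baseline versus tunicamycin full activation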
For the compound `Cc1cccnc1NC(=O)Cn1c(=O)oc2ccccc21`, the activation was -1.26%.

Regarding `O=C(CCC(=O)n1ncc2ccccc21)NCc1ccccc1Cl`, the activation is -0.158%.

For `Cc1ccc(CNC(=O)COC(=O)C2CCC2)cc1`, the activation was 0.475%. Turning to `O=C(CSc1nc2ncccc2[nH]1)Nc1ccc2c(c1)OCCO2`, the activation was 0.487%.

Take `CC(=O)/C(=N\Nc1ccc(Cl)cc1Cl)Sc1cccc2cccnc12`: the activation was 184% (active). Regarding `O=C(CSc1ccccc1)Nc1ccc(C(=O)Nc2cccc(O)c2)cc1`, the activation was 2.1%. For `COc1ccc(-c2cc(C(F)(F)F)nc(S(C)(=O)=O)n2)cc1OC`, the activation was 106% (active).

For `O=C(CSCc1ccccc1)Nc1ccccc1`, the activation was 2.11%. The value for `CCN(C(=O)CSc1ncnc2sccc12)c1c(N)n(Cc2ccccc2)c(=O)[nH]c1=O` was -3.54%; that for `CC1(C)CC(=O)C=C(NC2CC(C)(C)NC(C)(C)C2)C1` was 0.506%. Turning to `Cc1ccc(CN2CCCOCCS2(=O)=O)cc1`, the activation is -0.00453%. With `CCn1c(SCc2ccccc2)nc2cc(OC)c(OC)cc2c1=O`, the activation is -0.179%.

As to `CCc1noc(C)c1C(=O)NNC(=O)c1ccc(F)cc1`, the activation was -0.408%. In the case of `COc1ccccc1CNS(=O)(=O)c1cc2c3c(c1)CCC(=O)N3CCC2`, the activation was 2.93%. The value for `Cc1cc(C(=O)CCl)c(C)n1CC1COc2ccccc2O1` (stereo not drawn) was 174% (active); that for `O=C(Nc1ccc(N2CCN(C(=O)c3ccccc3)CC2)c(Cl)c1)c1cccnc1` was 0.424%.

Take `C/C(=N\NC(=O)c1cccc(N2CCCC2=O)c1)c1ccc(N)cc1`: the activation is 1.34%. On to `COc1cnc(-c2ccccn2)nc1Oc1ccc(C(C)(C)C)cc1`, for which the activation is 3.2%. As to `O=C1C(=O)N(CC2COc3ccccc3O2)c2ccccc21` (stereo not drawn), the activation was 2.24%. In the case of `Cc1c(NC(=O)CSc2nnnn2-c2ccc(C(=O)O)cc2)c(=O)n(-c2ccccc2)n1C`, the activation was -0.108%. As for `COc1ccc(-n2cc(CNC3CCOCC3)c(-c3cccc(F)c3)n2)cc1`, the activation is 0.961%. As for `COc1cc(NC(=O)c2cncc(-c3ccc(C#N)cc3)c2)cc(C(=O)Nc2cccc(C(F)(F)F)c2)c1`, the activation is 73.6% (active). The value for `O=C(Nc1ccc(-n2ccnc2P(=O)(O)c2ccccc2)cc1)c1ccccc1Br` was -1.3%; that for `COc1ccc(S(=O)(=O)N2CCOCC2)cc1NC(=O)CSc1ncnc2ccccc12` was -1.54%. Regarding `COc1ccc(/C=N/Nc2cc(N3CCOCC3)nc(C)n2)c(OC)c1`, the activation is 8.25%. Consider `COc1ccc(OC)c(S(=O)(=O)n2c([N+](=O)[O-])cnc2C)c1`, for which the activation is -0.979%. The figure for `c1ccc(-c2ccc(OCCN3CCOCC3)cc2)cc1` is 5.5%. With `S=C1SCN(CCN2CCOCC2)CN1Cc1ccccc1`, the activation was 129% (active).

In the case of `CC1=C(C(N)=O)C(c2ccc(Br)cc2)n2ncnc2N1` (stereo not drawn), the activation is -1.48%. The value for `O=C1Nc2ccc(Br)cc2/C1=N/N=C/C1=C(N2CCOCC2)C(=C\c2ccccc2)/CC1` was 46.3% (active); that for `COc1cc(NC(=O)c2[nH]cnc2C(N)=O)cc(C(=O)Nc2cccc(C(F)(F)F)c2)c1` was 12.8%. Consider `Cc1onc(C(=O)NN)c1-c1csc(COc2ccccc2)n1`, for which the activation is -0.475%. The value for `COc1cccc(-n2c(SCC(=O)NC3CCCCC3)nc3n[nH]c(C)c3c2=N)c1` was -0.882%; that for `CCOc1ccc(N2C(=O)CC(N(O)c3ccccc3)C2=O)cc1` (stereo not drawn) was 185% (active). Regarding `COc1ccc(CN2C(=O)CN=C2Nc2ccc(C)cc2C)cc1`, the activation was 1.91%.

`O=C(N/N=C/c1ccc(O)c(O)c1)C1c2ccccc2Oc2ccccc21`: the activation was 3.18%. As for `Nc1nc(SCC(=O)NN(c2ccccc2)c2ccccc2)n[nH]1`, the activation is -0.687%. For the compound `O=C(N/N=C/c1cc2c(cc1Br)OCO2)C1COc2ccccc2O1` (stereo not drawn), the activation was 8.62%. For `COc1cccc(/C=N/NC(=O)CNC(=O)c2ccc(S(=O)(=O)N3CCOCC3)cc2)c1OC`, the activation was 3.45%. The value for `CNC(=O)c1sc(NCc2ccccc2OC)nc1C` was -3.17%.

Consider `COc1ccc(-c2ccc(Nc3ccc(S(=O)(=O)N4CCCC4)cc3)nn2)cc1OC`, for which the activation was 3.88%.

For the compound `Cc1cccc(NC(=O)CSC(N)=O)c1C`, the activation was -0.357%. As for `Cn1c(SCc2ccc(F)cc2)nnc1-c1ccncc1`, the activation is 1.85%. Consider `Cc1[nH]n(-c2ccccc2)c(=O)c1CCOC(=O)c1ccc(C(F)(F)F)cc1`, for which the activation is -0.83%.

Consider `CC(C)NC(=S)N1CCN(S(C)(=O)=O)CC1`, for which the activation was 0.831%.

On to `N#CCN(C(=O)COC(=O)C1CC2CCCC(C1)C2=O)c1ccccc1` (stereo not drawn), for which the activation is -1.48%. Regarding `O=C(CC(NCCN1CCOCC1)C(=O)O)Nc1cccc(Cl)c1` (stereo not drawn), the activation is -1.8%.

Turning to `CC1(C(=O)N/N=C/c2cc3c(cc2Br)OCO3)CC1(Br)Br` (stereo not drawn), the activation is 1.01%. On to `Cn1cc(CN2CCC(C(O)CCc3ccccc3)CC2)c(-c2ccccc2F)n1` (stereo not drawn), for which the activation was -1.46%. Take `COc1ccc(OC)c(NC(=O)CSc2nc(-c3ccccc3)cc(=O)[nH]2)c1`: the activation is 4.07%. For `CCCCCCC(=O)N(O)C1CC(=O)N(c2ccccc2)C1=O` (stereo not drawn), the activation is 1.5%. For `CN1CCC(=NNC(=O)c2ccc(N(Cc3ccc(Cl)cc3)S(C)(=O)=O)cc2)CC1`, the activation is 0.73%. Consider `COc1cc(/C=C2/C(=O)ON=C2C)ccc1OCc1ccccc1F`, for which the activation was 66.3% (active). As to `CCn1nc(C)c(CNC(=O)C2CCC(=O)N(Cc3cccc(F)c3)C2)c1C` (stereo not drawn), the activation is 0.585%. The value for `C1=C(N2CCOCC2)/C(=C/c2nc3ccccc3[nH]2)CC1` was -3.2%. The value for `CSc1nc(-c2ccccc2)nc(C(Cl)Cl)n1` was 46.2% (active); that for `CC1CCCC(NC(=O)c2cccc(N3CCCC3=O)c2)C1C` (stereo not drawn) was 3.2%.

With `O=C(CN1CCN(S(=O)(=O)c2cccc(Cl)c2)CC1)N1CCCCC1`, the activation is -0.576%. With `COc1ccc(OC)c(-c2csc(NC(=O)C3=NNC(=O)CC3)n2)c1`, the activation is -1.74%. With `CCN(C(=O)COC(=O)/C=C/c1nc2ccccc2s1)C1CCS(=O)(=O)C1` (stereo not drawn), the activation was 0.0282%. `NC(=O)CC[C@@H]1NC(=O)[C@@H]2CCCN2C(=O)c2cc([N+](=O)[O-])cc(F)c2NCCC[C@@H](C(N)=O)NC1=O`: the activation was -0.0942%.

Take `O=C(NCCCn1ccnc1)C(=O)c1cn(CC(=O)N2CCCCCC2)c2ccccc12`: the activation is 1.32%. For `O=C(COc1ccccc1O)NC1CCCC1`, the activation is 3.04%. With `Cc1cccc(NC(=O)C2CC(=O)OC23CCCC3)c1` (stereo not drawn), the activation is 0.24%. Turning to `Cc1ccc(Cc2cnc(NC(=O)/C(C#N)=C/c3ccc(-c4cccc([N+](=O)[O-])c4)o3)s2)cc1`, the activation was 73.3% (active). `Cc1nc2ccc(NC(=O)c3cccc(S(=O)(=O)N4CCOCC4)c3)cc2s1`: the activation was 1.06%. Turning to `Oc1c(CN2CCCC2)cc(COCc2ccccc2)c2cccnc12`, the activation is 37.6%. As for `CCOc1ccc(NC(=O)c2nc(SCC)ncc2Cl)cc1`, the activation was 0.746%. As for `CCOC(=O)CCc1c(C)c(C#N)c2[nH]c3ccccc3n2c1=O`, the activation is -1.06%.

For the compound `CCOC(=O)c1c(NC(=O)CCCN2CCOCC2)sc2c1CC(C)(C)OC2`, the activation is -2.37%.

On to `CC(C)CNc1ncnc2c1cnn2Cc1ccc(Cl)cc1`, for which the activation is 2.5%.

Take `CCCCOc1ccc(C(=O)N/C(=C/C=C/c2ccccc2)C(=O)N2CCOCC2)cc1`: the activation was 5.27%. The figure for `CCn1c(SCC(=O)Nc2cc(C)ccc2C)nnc1-c1cnccn1` is -1.53%; for `Cc1ccc(C(=O)Cc2nnc(C)s2)cc1` it is 1.29%; for `COc1cccc2sc(Nc3nc(C)c(C(C)=O)s3)nc12` it is 309% (active). The value for `Cc1ccc2oc(=O)c3cnn(CC(=O)N(Cc4ccco4)C4CCCCC4)c3c2c1` was 0.347%; that for `Cc1ccc(NC(=O)c2cccs2)cc1S(=O)(=O)N(C)C` was 1.35%; that for `CC(C)(C)C(=O)OCc1nc(-c2ccc(O)c(O)c2)cs1` was 170% (active). For `COCCSc1nnc(NC(=O)CCS(=O)(=O)Cc2ccccc2)s1`, the activation is -0.572%. For the compound `Cc1ccc2cc3cc(C(=O)N4CCCCCC4)oc3nc2c1`, the activation is 0.396%. For the compound `CCCOC1CCCN(Cc2cn(C)nc2-c2ccccc2F)C1` (stereo not drawn), the activation was 44.6% (active).

Turning to `COc1ccccc1OCCCCCCN1CCN(C)CC1`, the activation was -0.245%. As to `CC(C)(C)n1nc(Cc2cccc3ccccc23)c(C#N)c1N`, the activation is 0.111%. The figure for `c1ccc2c(NCC3CCCO3)nc(-c3ccncc3)nc2c1` (stereo not drawn) is -0.369%; for `Cc1ccc(Oc2nc(-c3ccccn3)nc3ccccc23)cc1` it is 48.5% (active); for `Cc1ccc(S(=O)Cc2ccc(C(=O)N3CCN(C4CCCCC4)CC3)o2)cc1` (stereo not drawn) it is -0.502%. `O=[N+]([O-])c1ccccc1S(=O)(=O)Nc1cccc2cccnc12`: the activation was 428% (active). Regarding `CCc1ccc2c(c1)C1(NN=C(c3ccccc3)S1)C(=O)N2` (stereo not drawn), the activation is 135% (active). On to `CCn1c(/C=C/c2ccc([N+](=O)[O-])o2)nc2ccccc2c1=O`, for which the activation was 71.3% (active). On to `Fc1ccccc1/C=C1\CCCC2=C1Nc1ncnn1C2c1ccccc1F` (stereo not drawn), for which the activation was 90.9% (active). The figure for `CC1=CC(C)(C)Nc2ccc(OC(=O)C(Cc3ccccc3)N3C(=O)C4CCCCC4C3=O)cc21` (stereo not drawn) is -1.34%; for `CCOC(=O)c1ccc(NC(=O)c2nc[nH]c2C(=O)N[C@@H](CCCCNC(=O)OC(C)(C)C)C(=O)OC(C)(C)C)cc1` it is 2.33%; for `CC(=O)Nc1ccc(S(=O)(=O)Nc2ccc(N3CCCCC3)cc2)cc1` it is 4.38%.

(Values after PubChem BioAssay AID449763 (Sanford-Burnham Center for Chemical Genomics, 2010).)
